# Experimental data: ChEMBL document CHEMBL4513216, “Probing the Open Global Health Chemical Diversity Library for Multistage-Active Starting Points for Next-Generation Antimalarials” (ACS Infect Dis, 2020)
# Assay: Toxicity liver stage against HepG2, at 10uM
# Assay type: cell-based
# Set-up: test concentration 10 uM, cell line HepG2-A16-CD81EGFP
# Settings: human, HepG2-A16-CD81EGFP cells; read-out: INHIBITION
# In short: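 Uninfected HepG2-A16-CD81EGFP cells, 3 × 10^3 per well, 1536-well, plated on prespotted compound at 10 μM final, parasite-free screening media added to match infected plates; puromycin 10 μM positive, DMSO 0.5% negative; run in parallel with 48 h PbLuc assay at 37 °C, 5% CO2; viability by CellTiter-Glo luminescence, normalized to controls.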
row,Structure (SMILES),cytotoxicity at 10 µM [%]
1,Cc1ncoc1C(=O)N1CCCC(C(=O)c2cccc(OC(C)C)c2)C1 (configuration not stated),8.84
2,Fc1ccc2[nH]c([C@H]3CCN(C4CCOCC4)C3)nc2c1,1.9
3,CCNC(=O)NC[C@H]1C[C@@H]2CCN1C[C@@H]2c1cc(-c2cccs2)nn1C,-5.72
4,Cc1n[nH]c2c1C(c1ccc(O)cc1)SCC(=O)N2 (configuration not stated),10.6
5,COc1ccc2c(c1)OC1(CCN(Cc3ccc(C)cc3)CC1)CC2=O,7.6
6,CC(=O)Nc1ccc(OCc2noc(C(=O)N3CCCC3)n2)cc1,-12.3
7,CC(C)CNC(=O)CNc1c(NCc2ccco2)c(=O)c1=O,-0.817
8,Cc1cc(=O)n(CCNS(=O)(=O)c2ccccc2)cn1,3.33
9,CN(C)CC1CSCCCN1S(=O)(=O)Cc1ccc(C(F)(F)F)cc1 (configuration not stated),-5.36
10,O=C(CC1CCCC1)N1CCN(c2ccc(-n3cncn3)nn2)CC1,-11.9
11,CN1CCN(C(=O)[C@H]2CC[C@@H]3[C@@H](CCN3Cc3nccs3)O2)CC1,5.41
12,O=C(COc1ccc2c(c1)OCO2)NCc1ccco1,3.22
13,Cc1ncc(-c2ccccn2)c(CCNC(=O)C2CCCC2)n1,16.4
14,Cc1cc2nccc(C3CCCN(C(=O)c4ccccc4F)C3)n2n1 (configuration not stated),13.6
15,CCc1n[nH]c(C(=O)NCCn2nccc2C)c1C,-7.28
16,CN(C)CCN(Cc1cccc(F)c1)C(=O)c1ccn(C)c(=O)c1,-3.92
17,CN1CCCC(CNC(=O)N(C)Cc2ccc(Cl)c(F)c2)C1 (configuration not stated),1.36
18,O=C(CN1CCc2cncnc2C1)NC1CCCCNC1=O (configuration not stated),7.36
19,O=C(NCC1(O)CCC1)c1c(O)cc(Cl)cc1Cl,0.924
20,CC1CCCCN1C(=O)COc1nc(Cc2ccc(F)cc2)no1 (configuration not stated),1.43
21,O=C(Nc1cccnc1)N(Cc1ccccc1)C1CC1,7.78
22,COc1ncnc(N)c1CNCc1ccccc1-n1cccn1,-24.4
23,O=C(NCC[S+]([O-])c1ccccc1)c1ccc2[nH]c(=O)[nH]c2c1 (configuration not stated),3.18

row,Structure (SMILES),cytotoxicity at 10 µM [%]
1,CCc1c(C(=O)Nc2ccc(F)c(C(=O)NC)c2)cnn1CC(C)C,14.7
2,Cc1noc(CCNC(=O)C2CSCN2C(=O)C2CCCC2)n1 (configuration not stated),-45
3,CN1CCCC(CNC(=O)CN(C)S(=O)(=O)c2cccnc2)C1 (configuration not stated),9.45
4,Cc1nc(CN2CCN(S(=O)(=O)N3CCOCC3)CC2)oc1C,0.373
5,CN(C)c1ncccc1NC(=O)COC1CCCC1,0.189
6,CCOc1ccccc1C(N)CC(C)C (configuration not stated),-0.857
7,Cc1cc(CNCC2CNc3ccnn3C2)no1 (configuration not stated),-6.06
8,O=C(NCC1(O)CCC1)NC(c1cc(F)ccc1F)C1CC1 (configuration not stated),-4.81
9,CN(CCCNC(=O)C1CCc2cn[nH]c2C1)c1ccc(F)cc1 (configuration not stated),14.2
10,NC(=O)C1CCCN1Cc1nccn1CC(F)(F)F (configuration not stated),12.2
11,COC(C)Cc1nc(-c2cnn3c(C)cc(C)nc23)no1 (configuration not stated),-8.11
12,CN(CCCNC(=O)NCc1ccncc1)CC(F)(F)F,1.85
13,Cc1nc(N2CCC(CC(=O)N3CCCC3)CC2)c2cnn(C)c2n1,0.866
14,CS(=O)(=O)c1ccc(NC(=O)CSc2ccc3c(c2)CCC3)cc1,5.73
15,COCc1nc2n(n1)CCCC2Nc1nc(C)ns1 (configuration not stated),-3.32
16,O=C(CN1CCCC1Cn1cccn1)NC1CCN(C2CC2)CC1 (configuration not stated),5.77
17,Fc1cccc(C2CCCN2Cc2nnnn2C2CC2)c1 (configuration not stated),2.8
18,CCOc1ccc(CNCc2ccc(C(=O)NC)cc2)cc1OCC,-7.06
19,c1cc(-c2noc(CN3CCc4c(ncn4C4CC4)C3)n2)cs1,4.71
20,Cc1noc(CS(=O)(=O)CC(=O)NC(C)c2ccccc2)n1 (configuration not stated),9.81
21,CS(=O)(=O)CCCSCc1cc(F)cc(Br)c1,9.05
22,CNS(=O)(=O)c1ccc(CNC(=O)N(CC(C)C)C(C)C)cc1,4.5
23,CC(C)NC(=O)CNC(C)c1c(F)cccc1Cl (configuration not stated),7.22

row,Structure (SMILES),cytotoxicity at 10 µM [%]
1,CC(C(=O)N1CCCCCC1)N1CCN(c2nccs2)CC1 (configuration not stated),11.7
2,CN(C(=O)CCN1CCCC1=O)c1cc(C#N)c2ccccc2n1,3.33
3,CN(C)c1cc2c(nn1)CCN(C(=O)c1cc3ccccc3[nH]c1=O)C2,3.99
4,Fc1cc(CNc2nncs2)ccc1Cl,-1.74
5,CC(=O)N1CCCN(C(=O)NCCCN(C)S(C)(=O)=O)CC1,-2.44
6,OCc1ccc(N2CCN(c3ncccn3)CC2)c(F)c1,-23.8
7,CN1CCN(C(CNC(=O)CCn2cccn2)c2cccs2)CC1 (configuration not stated),24.4
8,CN(C)C(=O)CN1CCO[C@H]2CN(Cc3ccoc3)C[C@H]21,-108
9,Cc1nnc([C@@]23CCO[C@@H]2CCN(Cc2ccc4c(c2)OCO4)C3)o1,-102
10,CN(C)C(=O)C1CCC2(CCN(C(=O)Nc3ccc(F)cc3)CC2)O1 (configuration not stated),-111
11,CCN1Cc2c(C(=O)NC(C)C)ncn2-c2ccccc2S1(=O)=O,-83.9
12,Cc1nc(NCC2CC2)nc2c1COCC21CCN(C)C1 (configuration not stated),-0.722
13,Cc1noc(C)c1C1CCCN1CCC(=O)N1CCc2ccccc2C1 (configuration not stated),2.39
14,Cc1ccc(CN2CC[C@@H](NC(=O)c3cccnc3)[C@H](O)C2)o1,2.52
15,O=C(CN1CCCCC1)NCc1cccnc1-n1cnc2ccccc21,0.522
16,CCCc1cc(C(=O)NC(COC)c2ccnn2C)no1 (configuration not stated),-6.14
17,CCC[C@H]1CN(Cc2nccn2C)C[C@@H]1NC(=O)C1(COC)CCC1,-3.7
18,CCc1nc2ccccc2n1C(CC)C(=O)N(C)Cc1noc(C)n1 (configuration not stated),2.23
19,Cc1nc(CNCc2cccc(OC34CCCN(CC3)C4)c2)n[nH]1 (configuration not stated),-3.69
20,Cc1sc2nc(CCN)nc(N3CCS(=O)(=O)CC3)c2c1C,-44.1
21,CC(NC(=O)c1cccc(CCC(C)(C)O)c1)c1nnc(N)s1 (configuration not stated),1.16
22,CN(C)C(C(=O)NC1(CO)CCCC1)c1ccc(F)cc1 (configuration not stated),-48.2
23,COc1cccc(CC(=O)N2CCC(Cc3nnc(SC)n3C)CC2)c1,-40.2

row,Structure (SMILES),cytotoxicity at 10 µM [%]
1,Nc1nc2c(c(N3CCC(CCn4cccn4)CC3)n1)CCNCC2,-4.17
2,COc1ccc(Cl)cc1C(C(=O)O)N1CCSCC1 (configuration not stated),-10.8
3,O=S(=O)(NCc1ccccc1)N1CCN(c2ncccn2)CC1,4.7
4,CCn1c(-c2ccccc2)nn(CC(=O)NCCc2c[nH]cn2)c1=O,-2.99
5,CCC(CO)(CO)NC(=O)C1CCC(=O)N(CCc2ccccc2)C1 (configuration not stated),-2.78
6,O=C(c1ccco1)N1CCC(n2cc(-c3ccsc3)nn2)CC1,1.41
7,Cc1cc(C)nc(NC2CCCN(CCCc3ccccc3)C2)n1 (configuration not stated),2.49
8,O=C(NCc1nc(-c2ncccn2)no1)c1ccc(C2CCCO2)s1 (configuration not stated),0.774
9,CCc1nccn1-c1cncc(C2CCCN2Cc2ccc(F)cc2)n1 (configuration not stated),-1.44
10,CNC(=O)c1ccc(C(=O)N2CCCC2c2c(C)nn(C)c2C)cn1 (configuration not stated),-12.8
11,NC(=O)C1CN(C(=O)Nc2ccccc2OCC(F)(F)F)CCO1 (configuration not stated),-7.75
12,Cn1cnc(S(=O)(=O)NCCN2CCCCCC2)c1Cl,-17.2
13,CC(C)c1nc(C2CCCN(C(=O)CCn3cncn3)C2)no1 (configuration not stated),-21.1
14,c1ccc(-c2nc(CN3CCCC3Cn3cncn3)co2)cc1 (configuration not stated),-1.99
15,Cc1cc(C)n(CC2CCCCN2CC(=O)NC2CCOCC2)n1 (configuration not stated),-9.01
16,CC(C)c1nc(CN2CCCC(Cn3cncn3)C2)cs1 (configuration not stated),-12.9
17,Cc1cc(NC(=O)NCc2cccnc2OC(C)C)no1,-11.5
18,CCN(Cc1cccc2c1OCO2)C(=O)NCCOC,1.45
19,O=S(=O)(CCCNC1CCc2ncnn2C1)c1ccccc1 (configuration not stated),2.53
20,CCc1n[nH]c(C2CN(C(=O)c3ccnc(C4CC4)n3)CCO2)n1 (configuration not stated),2.4
21,CCn1cc(CN2CCCN(C(=O)c3ccc(C)o3)CC2)cn1,-13.9
22,COc1c(C2CCCN2C(=O)c2csc(C(C)C)n2)c(C)nn1C (configuration not stated),-8.26
23,CCc1nnc2n1CCN(C(=O)COCCc1ccccc1)C2,-8.28

row,Structure (SMILES),cytotoxicity at 10 µM [%]
1,Cc1nnc2n1CCN(C(C(=O)NC1CC1)c1ccccc1)C2 (configuration not stated),-2.94
2,Cc1cc(C2CCCN2C(=O)c2cc3c(s2)CCC3)on1 (configuration not stated),-13.4
3,Cc1cc(C(C)NC(=O)N2CCC(n3cncn3)CC2)c(C)s1 (configuration not stated),-15.9
4,CCc1nc(CN2CCCN(C(=O)C(C)n3ccnc3)CC2)cs1 (configuration not stated),-13.8
5,CCc1nc(CN(C)C2CCN(CCc3ccccn3)C2)no1 (configuration not stated),-0.168
6,CC(Cc1c(F)cccc1F)NC(=O)Nc1cnn(CC(N)=O)c1 (configuration not stated),-2.96
7,CNC(=O)[C@@H](c1ccccc1)N1CCC[C@H]1C(=O)NC1CCCCC1,2.35
8,O=C([C@H]1COC[C@H]2CN(C3CCCCC3)C[C@H]21)N1CCOCC1,-110
9,Cc1occc1C(=O)N1CCC2(CC1)CC(OCc1ccccn1)CO2 (configuration not stated),-71.7
10,Cc1ccc(N2CCC3(CC2)CC(OCC(C)C)C3)nn1,-121
11,CCOC1COC2(CCN(CC3CCOCC3)CC2)C1 (configuration not stated),-97.6
12,CS(=O)(=O)CC(=O)N1C[C@H]2CCC[C@@]2(COCc2ccncc2)C1,-101
13,CC(C)Cc1nc(-c2ccnc(N3CCNCC3)n2)no1,2.04
14,O=C(NC1CC1)N1CCC2(CC1)C(=O)NCCN2Cc1ccccc1,-0.685
15,COc1ccc(OCc2sc(C3(O)CCCNCC3)nc2C)cc1 (configuration not stated),-3.66
16,COCCN1CCCn2c(nc(CNC(=O)COC)cc2=O)C1,-106
17,COc1cc(CNCCc2nc(C)cs2)cc2c1OCCO2,-2.4
18,COc1nn(C)c2c1CCCN(C(=O)c1cccc(C)n1)C2,-97.3
19,Cc1nc(CN2CC[C@@H]3O[C@@H](C(=O)N4CCOCC4)C[C@@H]32)cs1,2.08
20,CCOC1CC2(CCN(C(=O)Cc3ccccn3)CC2)C1,-90.9
